Reference: ChEMBL document CHEMBL1909594, “Synthesis of polyfunctionalized piperidone oxime ethers and their cytotoxicity on HeLa cells” (Bioorg Med Chem Lett, 2011)
pIC50: −log10 of the molar value. Activity calls are given as the source filed them. The rule behind the calls is not given here.

Assays:
[1] = test system: HeLa; experiment: cells; type: functional, cell-based; conditions: Homo sapiens, 24 h
[2] = test system: HeLa; experiment: Induction of apoptosis in human HeLa cells assessed as margination of chromation into horseshoe shaped structure at 25 uM after 24 hrs using Hoechst staining method; type: functional, cell-based
Method in brief: (§1)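 HeLa cells at 1 × 10⁴ cells/well in 96-well plates, in three replicates, were treated and incubated overnight at 37 °C. Cells were washed twice with PBS and fixed in 4% paraformaldehyde in PBS for one day. They were stained with 1 µg/mL Hoechst 33342 for 20 min at room temperature. Nuclei were imaged by fluorescence microscopy at 360/470 nm excitation/emission.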

[3] = test system: HeLa; experiment: Induction of apoptosis in human HeLa cells assessed as fragmentation of nucleus at 25 uM after 24 hrs using Hoechst staining method; type: functional, cell-based
Method in brief: as §1

[4] = test system: HeLa; experiment: Ratio of camptothecin IC50 to compound IC50 for human HeLa cells; type: functional
[5] = test system: HeLa; experiment: Induction of apoptosis in human HeLa cells assessed as blebbing of cellular membrane at 25 uM after 24 hrs using Hoechst staining method; type: functional, cell-based; conditions: in the assay text read “by phase contrast microscopy” for “using Hoechst staining method”
Method in brief: (§2)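 HeLa cells (ATCC) were grown in DMEM with 10% heat-inactivated FBS plus penicillin/streptomycin at 37 °C under 5% CO₂. Cells at 1 × 10⁵/well were exposed to compound for 24 h. Morphology changes were then examined by phase-contrast light microscopy against untreated cells.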

[6] = test system: HeLa; experiment: Induction of apoptosis in human HeLa cells assessed as deformed nucleus/cytoplasm consistency at 25 uM after 24 hrs using Hoechst staining method; type: functional, cell-based
Method in brief: as §1

[7] = test system: HeLa; experiment: Induction of apoptosis in human HeLa cells assessed as cell membrane rupture at 25 uM after 24 hrs using Hoechst staining method; type: functional, cell-based; conditions: in the assay text read “by phase contrast microscopy” for “using Hoechst staining method”
Method in brief: as §2

[8] = test system: HeLa; experiment: Induction of apoptosis in human HeLa cells assessed as chromosomal fragmentation at 25 uM after 24 hrs using Hoechst staining method; type: functional, cell-based
Method in brief: as §1

[9] = test system: HeLa; experiment: Induction of apoptosis in human HeLa cells assessed as cytoplasm content release at 25 uM after 24 hrs using Hoechst staining method; type: functional, cell-based; conditions: in the assay text read “by phase contrast microscopy” for “using Hoechst staining method”
Method in brief: as §2

[10] = test system: HeLa; experiment: Induction of apoptosis in human HeLa cells assessed as formation of apoptotic bodies at 25 uM after 24 hrs using Hoechst staining method; type: functional, cell-based
Method in brief: as §1

[11] = test system: HeLa; experiment: Induction of apoptosis in human HeLa cells assessed as chromosomal condensation at 25 uM after 24 hrs using Hoechst staining method; type: functional, cell-based
Method in brief: as §1

SMILES | pIC50 [1] | further results
CO/N=C1\C[C@@H](c2ccc(OC)cc2)N(C)[C@@H](c2ccc(OC)cc2)[C@@H]1C | 4.09 | 
CC[C@@]1(O)C(=O)OCc2c1cc1n(c2=O)Cc2cc3ccccc3nc2-1 [CAMPTOTHECIN] | 5.05 | 
CO/N=C1\C[C@@H](c2ccc(C)cc2)N(C)[C@@H](c2ccc(C)cc2)[C@@H]1C | 4.32 | 
CO/N=C1\C[C@@H](c2ccc(OC)cc2)N[C@@H](c2ccc(OC)cc2)[C@@H]1C | 3.81 | 
COc1cc([C@@H]2c3cc4c(cc3[C@@H](O[C@@H]3O[C@@H]5CO[C@@H](C)O[C@H]5[C@H](O)[C@H]3O)[C@H]3COC(=O)[C@H]23)OCO4)cc(OC)c1O [ETOPOSIDE] | 4.63 | 
CO/N=C1\C[C@@H](c2ccc(Br)cc2)N[C@@H](c2ccc(Br)cc2)[C@@H]1C (relative stereo) | 4.60 | Activity [2]: Active; Activity [3]: Active; Ratio IC50 [4]: 3; Activity [5]: Active; Activity [6]: Active; Activity [7]: Active; Activity [8]: Active; Activity [9]: Active; Activity [10]: Active; Activity [11]: Active
CO/N=C1\C[C@@H](c2ccccc2)N[C@@H](c2ccccc2)[C@@H]1C(C)C | 4.31 | 
CO/N=C1\C[C@@H](c2ccccc2)N[C@@H](c2ccccc2)C1 (relative stereo) | 3.92 | 
CO/N=C1\C[C@@H](c2ccc(Cl)cc2)N[C@@H](c2ccc(Cl)cc2)[C@@H]1C (relative stereo) | 4.31 | 
CO/N=C1\C[C@@H](c2ccc(Cl)cc2)N(C)[C@@H](c2ccc(Cl)cc2)[C@@H]1C | 4.44 | 
CC[C@@H]1/C(=N/OC)C[C@@H](c2ccccc2)N(C)[C@H]1c1ccccc1 | 4.38 | 

Further lines, with some results ahead:

pIC50 [1] | SMILES | further results
4.03 | CO/N=C1/[C@@H](C)[C@H](c2ccc(OC)cc2)N[C@H](c2ccc(OC)cc2)[C@H]1C | 
4.29 | CO/N=C1/[C@@H](C)[C@H](c2ccc(C(C)C)cc2)N[C@H](c2ccc(C(C)C)cc2)[C@H]1C | 
4.09 | CO/N=C1\C[C@@H](c2ccc(C)cc2)N[C@@H](c2ccc(C)cc2)[C@@H]1C | 
4.01 | CCOc1ccc([C@H]2N[C@@H](c3ccc(OCC)cc3)[C@H](C)/C(=N/OC)[C@@H]2C)cc1 | 
3.95 | CO/N=C1\C[C@@H](c2ccccc2)N[C@@H](c2ccccc2)[C@@H]1C (relative stereo) | 
4.24 | CC[C@@H]1/C(=N/OC)C[C@@H](c2ccccc2)N[C@H]1c1ccccc1 | 
4.42 | CO/N=C1\C[C@@H](c2cccc(F)c2)N[C@@H](c2cccc(F)c2)[C@@H]1C | 
4.39 | CO/N=C1\C[C@@H](c2ccc(F)cc2)N(C)[C@@H](c2ccc(F)cc2)[C@@H]1C | 
4.42 | CO/N=C1/[C@@H](C)[C@H](c2cccc(F)c2)N[C@H](c2cccc(F)c2)[C@H]1C | 
4.26 | CO/N=C1/[C@@H](C)[C@H](c2ccc(C)cc2)N[C@H](c2ccc(C)cc2)[C@H]1C | 
4.31 | CO/N=C1\C[C@@H](c2ccc(F)cc2)N[C@@H](c2ccc(F)cc2)[C@@H]1C | 
